Experimental data taken from ChEMBL document CHEMBL5244249, “Discovery of tofacitinib derivatives as orally active antitumor agents based on the scaffold hybridization strategy” (Eur J Med Chem, 2020).
Calls of active or inactive are those of the source. No cut-off for these calls is given here.

Legend:
MGC-803 [1] = test: Induction of mitochondrial dysfunction in human MGC-803 cells assessed as downregulation of procaspase-9 expression at 5 to 10 uM incubated for 24 hrs by Western blot analysis; assay type: functional, cell-based; conditions: dose 5-10 µM
In short: (§1)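 Western blot of caspase 9, 3, 7, PARP and γH2A.X in MGC-803 lysates after 24 h exposure to 5, 7.5 or 10 μM; band quantitation; mean ± SD from three independent experiments.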

[2] = Activation of MAPK pathway in human MGC-803 cells assessed as change in ERK1/2 total expression at 5 to 10 uM incubated for 24 hrs by Western blot analysis; assay type: cell-based; conditions: dose 5-10 µM
[3] = Activation of MAPK pathway in human MGC-803 cells assessed as change in Erk5 total expression at 5 to 10 uM incubated for 24 hrs by Western blot analysis; assay type: cell-based; conditions: dose 5-10 µM
MGC-803 [4] = test: Induction of mitochondrial dysfunction in human MGC-803 cells assessed as upregulation of gammaH2AX expression at 5 to 10 uM incubated for 24 hrs by Western blot analysis; assay type: functional, cell-based; conditions: dose 5-10 µM; in short: as §1
[5] = Toxicity in SCID mouse xenografted with human MGC-803 cells assessed as effect on body weight at 12.5 to 25 mg/kg, IG administered for 21 days; assay type: organism-based; conditions: in vivo, po, 504 h, dose 12.5-25 mg/kg, time 21 day
In short: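 SCID mice bearing subcutaneous MGC-803 xenografts (right side) dosed with 12.5 or 25 mg/kg over 21 days, 0.5% CMC-Na vehicle as control; body weight and tumor size monitored periodically; major organs examined histopathologically at end; means ± SD.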

MGC-803 [6] = test: Induction of apoptosis in human MGC-803 cells assessed as necrotic cells at 10 uM incubated for 48 hrs by Annexin V-FITC/PI staining based flow cytometric analysis (reference value: 0.3 %); assay type: functional
MGC-803 [7] = test: Inhibition of colony formation in human MGC-803 cells at 2 uM incubated for 9 days by crystal violet staining based analysis relative to control; assay type: functional; conditions: MGC-803, 216 h, time 9 day
In short: (§2)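 Clonogenic assay: MGC-803 cells grown 9 days with 0, 1, 2 or 3 μM; colonies counted and inhibition rate calculated against untreated control; mean ± SD of three independent experiments.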

MGC-803 [8] = test: Induction of apoptosis in human MGC-803 cells assessed as late apoptotic cells at 7.5 uM incubated for 24 hrs by Annexin V-FITC/PI staining based flow cytometric analysis (reference value: 3.8 %); assay type: functional
MGC-803 [9] = test: Induction of apoptosis in human MGC-803 cells assessed as early apoptotic cells at 5 uM incubated for 48 hrs by Annexin V-FITC/PI staining based flow cytometric analysis (reference value: 2.5 %); assay type: functional
MGC-803 [10] = test: Induction of apoptosis in human MGC-803 cells assessed as total apoptotic cells at 10 uM incubated for 48 hrs by Annexin V-FITC/PI staining based flow cytometric analysis relative to control; assay type: functional
MGC-803 [11] = test: Induction of apoptosis in human MGC-803 cells assessed as late apoptotic cells at 5 uM incubated for 24 hrs by Annexin V-FITC/PI staining based flow cytometric analysis (reference value: 3.8 %); assay type: functional
[12] = Selectivity index, ratio of IC50 for cytotoxicity against human GES1 cells to IC50 for antiproliferative activity against human MGC-803 cells; assay type: toxicity, cell-based; conditions: GES1 cells and MGC-803 cells, read-out: Ratio IC50
MGC-803 [13] = test: Induction of apoptosis in human MGC-803 cells assessed as late apoptotic cells at 10 uM incubated for 48 hrs by Annexin V-FITC/PI staining based flow cytometric analysis (reference value: 0.5 %); assay type: functional
MGC-803 [14] = test: Antitumor activity against human MGC-803 cells xenografted in SCID mouse assessed as decrease in average tumor weight at 25 mg/kg, IG administered for 21 days relative to control; assay type: functional; parameters: scale not given: the % may be the effect or the level left; conditions: time 21 day
In short: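 MGC-803 cells implanted subcutaneously on the right side of SCID mice; dosed at 12.5 or 25 mg/kg in 0.5% CMC-Na (vehicle control) for 21 days. Body weight and tumor size recorded periodically; tumors excised and weighed at end. Means ± SD.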

MGC-803 [15] = test: Induction of apoptosis in human MGC-803 cells assessed as early apoptotic cells at 10 uM incubated for 24 hrs by Annexin V-FITC/PI staining based flow cytometric analysis (reference value: 3.9 %); assay type: functional
MGC-803 [16] = test: Induction of apoptosis in human MGC-803 cells assessed as necrotic cells at 5 uM incubated for 48 hrs by Annexin V-FITC/PI staining based flow cytometric analysis (reference value: 0.3 %); assay type: functional
MGC-803 [17] = test: Induction of apoptosis in human MGC-803 cells assessed as early apoptotic cells at 5 uM incubated for 24 hrs by Annexin V-FITC/PI staining based flow cytometric analysis (reference value: 3.9 %); assay type: functional
MGC-803 [18] = test: Inhibition of colony formation in human MGC-803 cells at 3 uM incubated for 9 days by crystal violet staining based analysis relative to control; assay type: functional; conditions: MGC-803, 216 h, time 9 day; in short: as §2
MGC-803 [19] = test: Antiproliferative activity against human MGC-803 cells assessed as decrease in cell viability at 10 uM preincubated with SP600125 for 4 hrs followed by compound addition and measured after 24 hrs by MTT assay; assay type: functional, cell-based
In short: (§3)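 MGC-803 cells pre-incubated 4 h with SB203580 (4 μM) or SP600125 (20 μM), then exposed to 10 μM test compound for 24 h; viability by MTT, expressed as percent of control. Mean ± SD, three independent experiments.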

MGC-803 [20] = test: Induction of apoptosis in human MGC-803 cells assessed as cell debris at 5 to 10 uM incubated for 24 hrs by Hoechst 33342 staining based fluorescence microscopic analysis; assay type: functional; conditions: dose 5-10 µM
In short: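 MGC-803 cells exposed to 0, 5, 7.5 or 10 μM; cell morphology imaged and nuclear morphology examined by staining. Mean ± SD, three independent experiments.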

MGC-803 [21] = test: Induction of apoptosis in human MGC-803 cells assessed as early apoptotic cells at 10 uM incubated for 48 hrs by Annexin V-FITC/PI staining based flow cytometric analysis (reference value: 2.5 %); assay type: functional
[22] = Cytotoxicity against human GES1 cells assessed as inhibition of cell growth incubated for 72 hrs by MTT assay; assay type: toxicity, cell-based
MGC-803 [23] = test: Cell cycle arrest in human MGC-803 cells assessed as S phase cells at 5 uM incubated for 24 hrs by RNase/PI staining based flow cytometric analysis (reference value: 27.1%); assay type: functional
MGC-803 [24] = test: Induction of apoptosis in human MGC-803 cells assessed as viable cells at 10 uM incubated for 48 hrs by Annexin V-FITC/PI staining based flow cytometric analysis (reference value: 96.7 %); assay type: functional; conditions: read-out: Activity
MGC-803 [25] = test: Inhibition of colony formation in human MGC-803 cells at 1 uM incubated for 9 days by crystal violet staining based analysis relative to control; assay type: functional; conditions: MGC-803, 216 h, time 9 day; in short: as §2
MGC-803 [26] = test: Induction of apoptosis in human MGC-803 cells assessed as increase in Bax protein expression at 5 to 10 uM incubated for 24 hrs by Western blot analysis; assay type: functional, cell-based; conditions: dose 5-10 µM
In short: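 After 24 h exposure of MGC-803 cells, Bcl-2, Mcl-1, Bax and cytochrome c release assessed by Western blot with band quantitation; mean ± SD from three independent experiments.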

MGC-803 [27] = test: Antiproliferative activity against human MGC-803 cells assessed as decrease in cell viability at 10 uM preincubated with SB203580 for 4 hrs followed by compound addition and measured after 24 hrs by MTT assay; assay type: functional, cell-based; in short: as §3

Cc1cc(N2CC[C@@H](C)[C@@H](N(C)c3ncnc4[nH]ccc34)C2)n2nc(SCc3ccc(C(F)(F)F)cc3)nc2n1
Activity (MGC-803 [1]): Active | Activity [2]: inactive | Activity [3]: inactive | Activity (MGC-803 [4]): Active | Activity [5]: Non-Toxic | Activity (MGC-803 [6]): 0.9% | inhibition at 2 µM (MGC-803 [7]): 54% | Activity (MGC-803 [8]): 15.8% | Activity (MGC-803 [9]): 8.5% | Activity (MGC-803 [10]): 82.1% | Activity (MGC-803 [11]): 8.8% | selectivity ratio [12]: 6.5 | Activity (MGC-803 [13]): 77.2% | Activity (MGC-803 [14]): 53% | Activity (MGC-803 [15]): 12.7% | Activity (MGC-803 [16]): 0.9% | Activity (MGC-803 [17]): 5.5% | inhibition at 3 µM (MGC-803 [18]): 73% | Activity (MGC-803 [19]): inactive | Activity (MGC-803 [20]): Active | Activity (MGC-803 [21]): 4.9% | IC50 at 72 h [22]: 17.3 µM | Activity (MGC-803 [23]): 30.04% | viability at 10 µM (MGC-803 [24]): 17% | inhibition at 1 µM (MGC-803 [25]): 31% | Activity (MGC-803 [26]): Active | Activity (MGC-803 [27]): inactive
